Assay outcomes as filed in PubChem.
ARFGAP1 inhibitor: inhibitors of rat ARFGAP1 GAP activity, primary screen, biochemical, fluorescence polarization, GDP tracer; actives 0.26% (n = 360,000); inhibition, % at 16.5 µM; AID 651572, 2012; Arfgap1-stimulated ARF1 GTP hydrolysis, GDP FP detection; ADP-ribosylation factor GTPase-activating protein 1 (Rattus norvegicus), Q62848;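 active means inhibition above a per-plate limit, mean inhibition of low control wells plus 3 SD, cut at about 25% in these data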;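 further: 0% = DMSO wells with enzyme and 100% = wells lacking Arfgap1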
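Repeats: one replicate per compound; assay system: rat Arfgap1 catalytic domain, aa 1-136; times: enzyme reaction 120 min at 25 °C after 20 min preincubation; detection: FP of antibody-bound GDP Alexa 633 tracer, ex 620/em 688 nm; benchmarks: high control wells lacking Arfgap1, low control full reaction with DMSO; reagent: human ARF1(Δ1-17)-GTP substrate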
GalR3 antag: GalR3 antagonists in HEK293 cells, primary screen, cell-based, fluorescence readout; AID 651719, 2012; inhibition, % at 3 µM; actives 0.44% (n = 360,000); HEK293 GalR3-CNG cAMP membrane potential fluorescence; galR3 body fused to GalR1 C-terminus;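 active means inhibition above the screen-wide average plus 3 SD, cut at about 13% in these data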;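 further: forskolin and galanin both at EC90 stimulate the cells; cAMP rise reported by CNG channel membrane potential dye signal; 0% = forskolin plus galanin with DMSO and 100% = forskolin alone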
Target sequence (O60755 1-299 limits assumed): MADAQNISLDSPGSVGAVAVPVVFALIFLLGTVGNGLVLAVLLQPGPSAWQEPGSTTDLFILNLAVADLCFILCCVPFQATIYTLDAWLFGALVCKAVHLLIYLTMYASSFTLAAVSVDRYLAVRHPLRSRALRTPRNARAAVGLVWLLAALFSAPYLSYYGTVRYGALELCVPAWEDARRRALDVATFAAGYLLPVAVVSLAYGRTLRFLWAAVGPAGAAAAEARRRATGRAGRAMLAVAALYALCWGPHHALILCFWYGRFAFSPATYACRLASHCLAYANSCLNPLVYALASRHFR
ASAP1 inh: inhibitors of human ASAP1 ArfGAP activity, primary screen, biochemical, fluorescence polarization. ASAP1-stimulated ARF1 GTP hydrolysis, GDP FP detection. inhibition, % at 16.5 µM. actives 0.19% (n = 360,000). AID 624377, 2012; in the data active means inhibition above about 25%;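 further: 0% = vehicle with enzyme and substrate and 100% = no enzyme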
Rin1-Abl PPI inh: inhibitors of Rin1-Abl protein binding, primary screen, biochemical, TR-FRET; inhibition, % at 7.35 µM; actives 0.4% (n = 360,000); Tyrosine-protein kinase ABL1 (Homo sapiens) + Ras and Rab interactor 1 (Homo sapiens), …; in the data active means inhibition above about 5%, passing the limit was not always enough
ARFGAP1 inh conf: ARFGAP1 inhibitor hit confirmation, biochemical, fluorescence polarization, triplicate. shares compounds with ARFGAP1 inhibitor. inhibition, % at 16.5 µM. ARFGAP1-stimulated ARF1 GTP hydrolysis, GDP tracer FP. actives 30% (n = 890);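 active means average inhibition over triplicates above the hit cutoff set in the earlier primary screen, cut at about 25% in these data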;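 further: 0% = Arfgap1 plus ARF1-GTP with DMSO and 100% = wells lacking Arfgap1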
Target sequence (Q62848 whole entry, looked up): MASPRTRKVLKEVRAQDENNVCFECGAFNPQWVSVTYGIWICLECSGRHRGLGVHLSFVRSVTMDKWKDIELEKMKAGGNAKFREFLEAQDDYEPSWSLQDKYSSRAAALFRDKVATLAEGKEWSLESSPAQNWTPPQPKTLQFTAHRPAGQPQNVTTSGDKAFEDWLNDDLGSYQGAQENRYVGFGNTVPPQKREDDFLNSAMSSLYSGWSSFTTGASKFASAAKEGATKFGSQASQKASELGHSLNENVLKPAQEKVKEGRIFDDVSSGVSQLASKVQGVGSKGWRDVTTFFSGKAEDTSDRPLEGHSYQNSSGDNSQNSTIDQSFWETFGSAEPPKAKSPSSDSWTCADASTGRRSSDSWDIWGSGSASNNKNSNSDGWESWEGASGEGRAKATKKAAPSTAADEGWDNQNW
* = called active by the depositor; / = no result shown. In the library only some 1.2% were active in any assay of this set; here they are far more common.

SMILES | ARFGAP1 inhibitor | GalR3 antag | ASAP1 inh | Rin1-Abl PPI inh | ARFGAP1 inh conf
CCOC(=O)CC1(C)Sc2ccccc2N1S(=O)(=O)c1ccc(C)cc1 (stereo not given) | 0.9 | -4.9 | -2.0 | / | /
CN(CCc1ccccc1)C(=O)c1ccc(NC(=O)Cc2ccc(NC(=O)C3CCCN(C(=O)c4ccccc4)C3)cc2)cc1 (stereo not given) | 10.7 | -5.0 | -6.5 | -3.4 | /
COC(=O)c1cc2c(c3c4cc(F)ccc4n(S(=O)(=O)c4cccc(C)c4)c13)C(=O)N(Cc1ccc(C(F)(F)F)cc1)C2 | 7.6 | -7.2 | -3.2 | / | /
C=CCNc1nc(NCc2ccc(N(C)C)cc2)c2sc(-c3ccccc3)cc2n1 | 46.4* | -7.9 | 8.4 | -4.8 | 9.0
Cc1nc(-c2cccc(S(=O)(=O)N3CC(C)CC(C)C3)c2)cs1 (stereo not given) | 26.5* | -1.0 | -10.7 | 3.1 | 2.4
COc1ccc(C(=O)NCC2CCN(C(=O)C(=O)c3cc4ccccc4o3)CC2)cc1 | 2.6 | -6.4 | -11.7 | / | /
COC(=O)[C@]12C[C@H](CC(=O)NCCCCc3ccccc3)C(=O)N(CCC3=CCCCC3)C1=C[C@H](COCc1ccccc1)O[C@@H]2C | -1.4 | -4.6 | 10.6 | / | /
CN(C(=O)c1cccc(NC(=O)Cc2ccc(NC(=O)C3CCN(C(=O)CCc4ccccc4)CC3)cc2)c1)C1CCCC1 | 4.1 | -3.6 | -3.5 | / | /
CCOc1cc(/C=C2\C(=O)N(c3ccc(C(N)=O)cc3)N=C2C)ccc1OC(=O)c1cccs1 | / | / | / | 0.1 | /
C[C@H](O)[C@@H]1C(=O)N2CCc3c([nH]c4cccc(-c5ccccc5)c34)[C@@H]2C[C@@H]1N(C)C(=O)OCc1ccccc1 | 10.5 | -3.8 | 7.4 | / | /
CC(=O)Nc1ccc(N2C(=O)CC(N3CCSCC3)C2=O)cc1 (stereo not given) | 25.4* | -1.9 | -1.0 | 1.2 | 2.0
Cc1ccc2cc(C)c3nnc(SCC(=O)Nc4nc5c(s4)CCCC5)n3c2c1C | 27.4* | 1.4 | -11.1 | -1.9 | -6.6
CCN(CC)CCNC(=O)c1ccc(NC(=O)c2cc(-c3ccco3)nc3ccccc23)cc1 | 25.5* | -1.5 | 4.4 | -5.1 | 1.1
COc1cc(NC(=O)c2cc3ccccc3o2)ccc1NC(=O)c1ccco1 | 26.9* | -8.8 | -0.7 | 2.6 | 11.3
CN(C(=O)c1ccc(NC(=O)C2CCN(C(=O)OC(C)(C)C)CC2)cc1)C1CC1 | 24.6* | -1.3 | 10.6 | 7.3 | 0.7
Oc1ccc(/C=N/Nc2cccc3cccnc23)c(O)c1 | 50.6* | 0.0 | 3.2 | -3.6 | 16.0
COc1ccc(NC(=O)CSc2nc(N)c(C(=O)Nc3ccc(N(C)C)cc3)s2)cc1 | / | / | / | -3.0 | /
Cc1ccc2[nH]c3c(=O)n(CC(=O)Nc4ccccc4N4CCN(C)CC4)ncc3c2c1 | 24.8* | -7.2 | 7.7 | -0.4 | 48.2*
CC1OC(Nc2ccc(N=Nc3ccccc3)cc2)C(O)C(O)C1O (stereo not given) | 1.4 | -4.4 | 6.2 | 0.6 | /
COc1ccc(N/N=C(/C#N)S(=O)(=O)c2nsc(C)c2C#N)cc1 | 28.0* | -3.4 | -6.6 | 0.4 | 1.2
COc1cc(/C=N/Nc2nc3ccccc3s2)ccc1OC(=O)c1ccccc1F | 25.4* | 3.1 | -1.3 | 0.0 | 17.9
NC(=O)c1nsc(C(=O)N(c2ccccc2)C(C(=O)NCC2CCCO2)c2ccc(F)cc2)c1N (stereo not given) | 8.7 | -1.6 | 8.1 | 0.9 | /
COc1[nH]c2ccc(F)cc2c1C(=O)OCC1CCN(CCNS(C)(=O)=O)CC1 | 27.5* | / | -12.3 | -1.4 | 2.4
C[C@H]1CN([C@@H](C)CO)C(=O)CCCn2cc(nn2)CO[C@@H]1CN(C)S(=O)(=O)c1cn(C)cn1 | -9.4 | -3.5 | 18.3 | / | /
Cn1c(=O)cc(SCC(=O)NCc2ccc(F)cc2)c2ccccc21 | 4.6 | -6.5 | -3.9 | -24.8 | /
SMILES | ARFGAP1 inhibitor | GalR3 antag | ASAP1 inh | Rin1-Abl PPI inh | ARFGAP1 inh conf
CCOC(=O)Cc1cc(=O)c2cc(C)ccc2[nH]1 | 39.0* | -11.1 | 1.4 | 1.5 | -2.8
CCOc1ccc(OCc2cccc(C(=O)Nc3ccc(CN4CCCCC4)cc3)c2)cc1 | 13.0 | 0.4 | 10.2 | 1.1 | /
CCn1c(COc2cc(C)ccc2C(C)C)nnc1SCC(=O)Nc1nccs1 | 24.7* | -1.7 | -6.3 | 1.6 | -5.3
CCN1CCN(Cc2ccc(NC(=O)c3cc(NC(=O)C(=O)c4c[nH]c5ccccc45)cc(OC)c3)cc2C(F)(F)F)CC1 | 46.3* | -8.1 | 19.8 | -0.5 | 36.2*
COc1ccc(/C=N/NC(=O)CCN2CCN(c3ccccc3)CC2)c(OC)c1OC | 12.2 | -11.9 | 8.5 | 0.3 | /
Cn1nc(-c2ccc(C(=O)Nc3cccnc3)cc2)c2ccccc2c1=O | 24.6* | 0.2 | -2.4 | 1.9 | 0.7
CCN(CC)CCNC(=O)c1ccc(NC(=O)c2cn(-c3ccccc3)nc2-c2cccs2)cc1 | 39.0* | -4.1 | 13.9 | -4.3 | 55.9*
COC1C(O)CCC2(CO2)C1C1(C)OC1CC=C(C)C (stereo not given) | -0.7 | -1.0 | -8.3 | / | /
FC(F)Oc1ccc(NC(=S)NC23CC4CC(CC(C4)C2)C3)cc1 | 25.3* | -7.2 | -3.8 | 1.2 | 8.4
O=C1c2ccccc2C2Cc3nnccc3CN12 (stereo not given) | 11.2 | 2.8 | -8.1 | / | /
CC1CCCN(C(=O)Cn2nnc(-c3cccnc3)n2)C1 (stereo not given) | 26.3* | -4.3 | -6.2 | 2.5 | 8.2
CCOC(=O)c1c(NC(=O)C[n+]2ccc(N(C)C)cc2)sc(C)c1C | 25.1* | -5.0 | 13.7 | 1.1 | 6.6
COC(=O)C1=C(C)OC(N)=C(C#N)C1c1ccccc1 (stereo not given) | -14.2 | -5.9 | 3.9 | 0.9 | /
O=C(N/N=C/c1ccc(O)cc1O)c1ccc(CN2C(=O)c3cccc4cccc2c34)cc1 | 26.6* | -2.4 | 7.4 | -4.2 | 80.4*
COC(=O)C1=C(C)N(C)C(=NCc2ccccc2)NC1c1ccc(F)cc1 (stereo not given) | -6.8 | -6.9 | -3.7 | / | /
COc1ccc(-c2cc(NC=O)c3ncc(-c4ccc(C(C)=O)cc4)n3c2)cn1 | 29.2* | 2.0 | 20.5 | -7.4 | 34.3*
O=C(Nc1ccc2ccccc2c1)OC1CCS(=O)(=O)C1 (stereo not given) | 2.0 | -5.7 | -10.7 | / | /
COC(=O)c1cc(C)[nH]c2c(C)cc3nc4ccccc4c3c12 | 41.0* | -7.2 | -1.2 | 4.1 | 13.8
COc1ccc(S(=O)(=O)NCc2cccnc2)cc1NC(=O)c1ccc(Cl)cc1 | 25.0* | -2.4 | 3.4 | -3.1 | 1.3
Cc1cccc(N(C)S(=O)(=O)c2c[nH]c3ccc([N+](=O)[O-])cc23)c1 | 26.1* | -7.7 | 9.8 | 2.2 | 5.0
CN(c1ccc(OCC(=O)Nc2ccc3[nH]c(=O)[nH]c3c2)cc1)S(=O)(=O)c1ccc(Cl)cc1 | 30.2* | -6.0 | 8.7 | -4.2 | -11.4
